DDE Tn7 FP inh – DD(E)-Tn7 binding inhibition, primary FP screen; FP displacement of FITC-Tn7 peptide from fibrin DD(E); 0% = median of compound wells per plate; inhibition, % at 8.3 µM; 0.13% of 370,000 active;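 active means inhibition above the mean of compounds falling within the control limits plus 3 SD of them, cut at about 14% in these data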;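 further: 0% = plate median of compound wells and 100% = 10 µM Aha-Tn7 peptide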
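Assay system: human fibrin DD(E). Input: DD(E) 2 µM final. Medium: Tris buffer with calcium and detergent, pH 7.8. Compound dosing: single point at 8.3 µM. Timing: 10 min plus 3 h, room temperature. Technique: fluorescence polarization of the labelled Tn7 tracer. Read-out: percent inhibition. Replicates: singlicate testing.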
SIAE inh – blocks human sialic acid acetylesterase | 0.69% of 370,000 active | SIAE FP-Rh probe binding, fluorescence polarization | Q9HAT2 | inhibition, % at 9.66 µM | AID 1053197;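 active means inhibition above a cutoff: mean of compounds within the control limits plus 3 SD of those, cut at about 17% in these data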;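 further: 0% = plate median of compound wells and 100% = probe without SIAE protein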
DDE Tn6 FP inh – disrupts Tn6 cyclic peptide binding to fibrin D-Dimer-E complex; P02675; Fibrin DD(E) TRITC-Tn6 fluorescence polarization displacement; inhibition, % at 8.3 µM; 0.21% of 370,000 active;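 active means inhibition above a per-campaign cutoff: mean of compounds within control limits plus 3 SD, cut at about 15% in these data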;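 further: 0% = median of all compound wells on the plate and 100% = blocking peptide control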
TCR CD3 inh – blocks the human TCR-CD3 interaction. TAMRA-labeled TCR probe fluorescence, biochemical. inhibition, % at 9.4 µM. 0.37% of 360,000 active. AID 651800; in the data active means inhibition above about 19%;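 further: recombinant mutant TCR 2C K166C tagged with TAMRA read by polarization; 0% = receptor in buffer alone and 100% = receptor with positive control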
HTRA1 inh – HTRA1 (human) protease inhibition. Q92743. recombinant HTRA1, FP-rhodamine activity-based probe, fluorescence polarization. inhibition, % at 5.96 µM. 0.5% of 340,000 active; in the data active means inhibition above about 36%;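 further: 0% = enzyme with DMSO and 100% = wells lacking enzyme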
mABHD4 FP – inhibits mouse alpha/beta hydrolase domain 4; Q8VD66; purified mABHD4, FP-Rh probe fluorescence polarization; AID 720543; 0.54% of 370,000 active; inhibition, % at 8.92 µM;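 active means inhibition exceeding the mean over every tested compound plus 3 SD, cut at about 30% in these data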;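 further: 0% = plate median of compound wells and 100% = S159A mutant with DMSO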
Target sequence (Q8VD66 whole entry, looked up, the tested form may be a part): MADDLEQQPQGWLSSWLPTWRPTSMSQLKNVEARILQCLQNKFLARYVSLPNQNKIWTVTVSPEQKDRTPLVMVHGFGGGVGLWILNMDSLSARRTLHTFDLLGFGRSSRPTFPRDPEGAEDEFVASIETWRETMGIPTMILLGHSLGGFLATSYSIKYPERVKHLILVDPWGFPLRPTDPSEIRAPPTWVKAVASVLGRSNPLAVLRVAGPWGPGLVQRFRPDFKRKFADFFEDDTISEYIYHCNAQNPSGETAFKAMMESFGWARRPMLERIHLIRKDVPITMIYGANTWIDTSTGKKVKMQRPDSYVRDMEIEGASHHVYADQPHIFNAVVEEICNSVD
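Test system: mABHD4 protein | Buffer or medium: HEPES pH 7.0 buffer, 150 mM NaCl, 0.01% Pluronic F-127 | Probe or stimulus: FP-Rh fluorescent activity-based probe, added after compound pre-incubation | Timing: Pre-incubation 45 min, probe exposure 60 min, at 25 °C | Technique: Fluorescence polarization, excitation 525 nm, emission 598 nm, BODIPY TMR filters | Repeats: Single well per compound (singlicate)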
SIAE confirm – confirmation of human SIAE inhibitors; shares compounds with SIAE inh; SIAE FP-Rh activity-based probe, fluorescence polarization; AID 1117263; 13% of 2,300 active; inhibition, % at 9.66 µM;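 active means mean inhibition of the replicates above the hit cutoff set in the primary screen, cut at about 17% in these data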;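 further: 0% = SIAE with DMSO and probe and 100% = probe without SIAE; inhibitors lower polarization as more probe stays unbound to SIAE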
* = called active by the depositor; . = no result shown. An excerpt weighted towards active compounds, which were near 1.8% of everything screened.

SMILES	DDE Tn7 FP inh	SIAE inh	DDE Tn6 FP inh	TCR CD3 inh	HTRA1 inh	mABHD4 FP	SIAE confirm
CN(C(=O)C1CCN(c2cncnc2)CC1)C1CCCCC1	-5	-1	-3	.	.	3	.
COc1cc(NC(=O)Nc2nc(C(N)CCc3ccccc3)cs2)cc(OC)c1OC (stereo not drawn)	1	33*	-7	-12	.	16	22*
CCOc1ccc2nc(NC(=O)Nc3cccs3)sc2c1	1	34*	-15	-1	3	16	9
N#C/C(=C\c1cc2ccccc2nc1N1CCOCC1)C(=O)Nc1ccc(N2CCOCC2)cc1	0	20*	4	-8	0	0	7
COc1ccc(N2CCN(C(=O)c3ccccc3N(C)S(=O)(=O)c3ccc(C)cc3)CC2)cc1	0	0	-5	-7	0	-3	.
Cc1cc(C)nc(N2CCCC(C(=O)NC(C)C)C2)n1 (stereo not drawn)	-1	18*	-2	1	8	0	-5
COc1ccc(OC)c(CN2C(=O)CSCCC2(C)c2nnnn2C2CCCC2)c1 (stereo not drawn)	-3	-3	-1	.	.	4	.
COc1ccccc1NCC(=O)N/N=C/c1c(O)ccc2ccccc12	-13	18*	-13	-1	27	17	0
C#CCNC(=O)C[C@@H]1C(=O)N2CCCC3=C2[C@@]1(C(=O)OC)CCCC3	1	-2	2	.	.	-2	.
Cc1ccc(CN(C)C(=O)c2ccc(S(=O)(=O)N3CCCCCC3)cc2)o1	5	17*	2	1	1	3	0
c1ccc(OCCNc2nc(NCC3CC3)nc3cc(-c4ccccc4)sc23)cc1	-10	22*	-4	2	.	15	21*
COc1c(OC(C)=O)ccc(/C=C/c2ccc3cccc(OCc4ccccc4)c3n2)c1[N+](=O)[O-]	2	28*	-4	-4	-7	-11	-16
COc1ccc(OC)c(Nc2nc(NCc3ccco3)c3ccccc3n2)c1	1	18*	-7	6	23	15	11
COC(=O)CC(=O)CC(NS(=O)(=O)c1ccc(C)cc1)c1ccccc1 (stereo not drawn)	2	-8	8	2	.	0	.
CCOC(=O)[C@@H](CCc1ccccc1)N[C@@H](C)C(=O)N1CCC[C@H]1C(=O)O	8	-5	2	.	.	0	.
CCCCNc1c(-c2ccc(SC3CCCCC3)c(OC)c2)nc2ccc(C)cn12	-2	10	3	2	-11	29	.
O=C(c1c(F)cccc1F)N1CCC(Oc2cccnc2)CC1	6	5	4	.	.	2	.
Cc1ccc(C(=O)O)cc1-c1ccc(/C=C2\SC(=O)N(CC(=O)Nc3ccccc3)C2=O)o1	-1	-27	4	8	-23	12	.
CCOC(=O)N1N=C(C)CC1(O)c1ccccc1 (stereo not drawn)	-5	-1	-4	3	-3	-1	.
COc1ccc(-n2c(COc3ccccc3)nnc2SCC(=O)Nc2ccccc2-c2ccccc2)cc1	-6	-3	0	.	.	-12	.
CC(=Nc1ccc(Cl)cc1N)c1c(O)cc(C)oc1=O	5	-7	-2	-2	.	-2	.
O=C(COC(=O)c1cccnc1Cl)Nc1ccc(N2CCOCC2)cc1	3	1	2	-7	4	2	.
Cc1cc(OC(=O)c2cc(F)c(F)cc2Cl)nc(C)n1	-2	19*	9	-1	7	7	3
O=C1[C@@H](CCc2ccccc2)[C@@H]2c3ccccc3C=NN2[C@@H]2c3ccccc3C=NN12	-3	18*	-4	.	.	-7	7
Cc1ccc(NC(=O)OC2CC3CC2[C@H]2CCCCN2C3)cc1 (stereo partly drawn)	0	1	0	.	.	-5	.
SMILES	DDE Tn7 FP inh	SIAE inh	DDE Tn6 FP inh	TCR CD3 inh	HTRA1 inh	mABHD4 FP	SIAE confirm
C=CCN1C(=O)[C@@H](CC(=O)NCc2cccs2)[C@]2(C(=O)OC)CCCCC=C12	6	-2	7	.	.	-7	.
CCOC(=O)C1=C(O)/C(=C/c2ccc(CNC(=O)C(=O)Nc3ccc(C)cc3)o2)N=C1C	-5	9	0	-7	32	29	.
COc1ccc(CN(C(=O)Cc2c[nH]c3ccccc23)C(C(=O)NC2CCCCC2)c2ccc(C)o2)cc1 (stereo not drawn)	1	-1	1	4	-38	-11	.
CN(C)c1ccc(N2C(=O)CSC2=S)cc1	-7	-15	-2	-46	19	29	.
CCN1CCN(c2ccc(S(=O)(=O)N3CCCCC3)cc2NC(=O)c2cccc(OC(F)F)c2)CC1	-1	20*	-4	-4	-17	5	7
CCN(CC)C(=O)CC[C@H]1CC[C@]2(CCCN(CC3CC3)C2)O1	-4	0	-6	.	.	4	.
COC(=O)C1CN(Cc2ccc(OC)cc2)CCS(=O)(=O)N1Cc1cn(CCOC(C)=O)nn1 (stereo not drawn)	-11	5	-4	.	.	7	.
NS(=O)(=O)c1ccc(NC(=S)NC(=O)/C=C/c2ccco2)cc1	1	19*	2	2	2	29	-10
CC(=O)N1CCN(c2ccc(NCc3ccc4c(c3)OCO4)cc2)CC1	7	20*	8	6	23	18	6
CCCn1c(=O)[nH]c(=O)c2c1nc(-c1ccc(C#N)cc1)n2CCOC	1	17*	-4	-5	3	5	-1
CCCc1nnc(SCc2ccc(OC)cc2)n1N	4	18*	7	5	-1	5	1
CC(C)[C@H](CO)NC(=O)[C@H]1O[C@@H](n2ccc(=O)[nH]c2=O)[C@H](O)[C@@H]1O	0	70*	-1	-3	.	-3	55*
COC(=O)[C@H](CC(C)C)N(CCCc1cn(Cc2ccccc2)nn1)S(=O)(=O)c1ccccc1Br	-5	-6	4	.	.	-9	.
CN1CC=C(c2ccc(C(F)(F)F)cc2)N(c2ccc(Br)cc2)C1=O	-3	-3	4	.	.	-4	.
CC(CCN1CCC(C(O)(c2ccccc2)c2ccccc2)CC1)Oc1cccc(C(F)(F)F)c1 (stereo not drawn)	12	-2	9	.	.	16	.
CCOc1cc(N2CCOCC2)c(OCC)cc1NC(=O)c1ccc(NC(C)=O)cc1	5	23*	11	-2	2	2	3
CCOc1cc(/C=C2\N=C(SC)SC2=O)cc([N+](=O)[O-])c1OC(C)=O	.	.	.	.	20	.	.
O=[N+]([O-])c1cc2cccnc2c2ncccc12	7	-5	1	-10	.	1	.

Screens as filed in PubChem BioAssay.
